Screens deposited in PubChem BioAssay by several laboratories.
This is a sample that favours compounds with a hit; in the whole collection about 3.4% have one here.
PolyA inh: polyadenylation inhibitors in yeast reporter cells, primary screen, luminescence, S. cerevisiae; actives 0.02% (n = 300,000); S. cerevisiae SKY197-pL101 polyadenylation reporter, beta-gal luminescence; efflux-impaired pdr1/pdr3 knockout yeast; score 100 = 6 SD above DMSO; activity score, % at 12 µM;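 active = lowest replicate activity score at least 50, where 100 means six control SD above control mean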;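 also: yeast exposed to compound for 9 h at 30 °C; higher score means more reporter readthrough which indicates perturbed polyadenylation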
A3A deaminase: APOBEC3A ssDNA deaminase inhibitors, primary screen, selectivity assay for APOBEC3G inhibitor project, biochemical, FAM/TAMRA oligo cleavage fluorescence; DNA dC->dU-editing enzyme APOBEC-3A (Homo sapiens), P31941; recombinant A3A, FAM/TAMRA ssDNA deamination fluorescence; inhibition, % at 20 µM; actives 0.41% (n = 330,000);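 active = at least 40% inhibition at 20 µM here, with at most 30% in a related deaminase screen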;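 also: plate controls were A3A with DMSO for no effect and wells lacking A3A enzyme for full effect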
Target sequence (P31941 whole entry, looked up): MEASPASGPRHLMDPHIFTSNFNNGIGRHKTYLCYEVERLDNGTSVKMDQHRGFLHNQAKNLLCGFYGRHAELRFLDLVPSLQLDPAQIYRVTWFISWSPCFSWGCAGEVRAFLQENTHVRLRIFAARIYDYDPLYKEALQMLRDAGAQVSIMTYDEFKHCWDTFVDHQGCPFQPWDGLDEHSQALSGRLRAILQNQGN
A3G deaminase: APOBEC3G DNA deaminase inhibitors, primary screen, biochemical, fluorescence, single-stranded DNA substrate, uHTS; recombinant A3G, ssDNA deamination FAM/TAMRA fluorescence; inhibition, % at 20 µM; actives 0.28% (n = 330,000);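 active = inhibition of at least 40% at 20 µM, with no more than 30% in the related APOBEC3A deaminase screen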;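 also: plate controls were DMSO wells with A3G for no effect and wells lacking A3G enzyme for full effect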
Arrestin-AP2 inh: inhibitors of beta-arrestin/AP2 binding, primary screen, biochemical, GPCR trafficking, flow cytometry; beta-arrestin 1 C-terminal peptide binding to AP2 beta2-adaptin appendage (human); FITC-arrestin peptide / GST-AP2 beads; AP2 beta2 appendage carries R879A mutation; inhibition, % at 10 µM; actives 0.31% (n = 340,000); AID 504490, 2011;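 active = inhibition above a set limit, near 3 SD of compounds lacking own fluorescence, cut at about 54% in these data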;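 also: plate controls were DMSO wells for no effect and 5 µM unlabelled arrestin peptide for full effect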
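system = GST-tagged AP2 beta2-adaptin appendage (R879A) on 4 µm glutathione beads | reagent = FITC-labelled arrestin peptide probe, 50 nM final | schedule = compound with beads 12 min RT, then probe 1 h RT | signal = HyperCyt-sampled flow cytometry, FL1 channel, ex 488/em 535 nm | read-out = percent response from loss of bead-bound FITC fluorescence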
UCH37 DUB inh: inhibitors of human UCH37 deubiquitinase, primary screen, biochemical, Ub-AMC cleavage, fluorescence. Ubiquitin carboxyl-terminal hydrolase isozyme L5 (Homo sapiens), Q9Y5K5. actives 0.33% (n = 330,000). inhibition, % (test concentration not listed). purified proteasome/UCH37;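 active = mean inhibition over replicate wells above about 20%, limit read from the data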;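 also: 0% = compound-free wells with enzyme and 100% = wells lacking proteasome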
Target sequence (Q9Y5K5 whole entry, looked up): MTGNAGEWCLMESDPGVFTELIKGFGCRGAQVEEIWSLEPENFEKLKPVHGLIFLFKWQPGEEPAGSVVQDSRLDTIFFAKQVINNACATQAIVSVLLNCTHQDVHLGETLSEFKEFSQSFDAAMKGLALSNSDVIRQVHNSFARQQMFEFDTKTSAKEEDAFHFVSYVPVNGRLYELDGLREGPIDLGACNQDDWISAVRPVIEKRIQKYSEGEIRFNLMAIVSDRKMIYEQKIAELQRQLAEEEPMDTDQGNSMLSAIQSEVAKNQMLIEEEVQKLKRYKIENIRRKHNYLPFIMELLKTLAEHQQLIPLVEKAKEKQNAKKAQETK
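Reagent: Ub-AMC substrate; assay system: Proteasome-associated human UCH37 deubiquitinase; controls: no-proteasome and no-compound wells; read-out: % inhibition of Ub-AMC cleavage fluorescence; timing: 30 min preincubation with enzyme, 25 min cleavage at room temperature; signal: AMC fluorescence from Ub-AMC cleavage, excitation 355 nm, emission 460 nm; buffer or medium: Tris-HCl pH 7.4 plus ovalbumin, ATP-MgCl2, DTT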
AHR activator: AHR activators, primary screen, cell-based, luminescence, luciferase reporter, human; AHR-responsive luciferase reporter cells; actives 2.5% (n = 320,000); Aryl hydrocarbon receptor (Homo sapiens), P35869; activation, % at 5 µM; in the data active = activation above about 47%;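 also: 0% = vehicle wells and 100% = reference agonist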
A3A conf: APOBEC3A deaminase inhibitors, retest, confirmation, selectivity assay for APOBEC3G inhibitor project, biochemical, single concentration, fluorescence readout; actives 63% (n = 1,400); shares compounds with A3A deaminase; recombinant A3A, ssDNA deaminase UDG fluorescence assay; inhibition, % at 20 µM;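 active = inhibition reaching a set limit, 80% of the first screen's cutoff, at 20 µM in any replicate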;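 also: plate controls were DMSO wells with A3A for no effect and wells lacking A3A enzyme for full effect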
UDG A3A counter: E. coli UDG inhibitors, confirmation, counter-screen for APOBEC3A inhibitor project, biochemical, single concentration, fluorescence, FAM/TAMRA oligo | shares compounds with A3A deaminase | UDG counterscreen, FAM/TAMRA uracil oligo fluorescence | inhibition, % at 20 µM | 1,000 tested, under 10 active | AID 504714, 2011; call rule not given here
An asterisk follows results filed as active; . = no result shown.

SMILES	PolyA inh	A3A deaminase	A3G deaminase	Arrestin-AP2 inh	UCH37 DUB inh	AHR activator	A3A conf	UDG A3A counter
Cc1nnsc1C(=O)NN=Cc1ccc(OC(F)(F)F)cc1	.	.	.	.	-2.5	.	.	.
CC(=NNC(=O)COc1ccccc1)c1cccs1	.	.	.	.	2.0	.	.	.
O=C(NN=Cc1ccccn1)c1cc(-c2ccc(Br)s2)[nH]n1	.	.	.	.	2.6	.	.	.
O=C(NN=Cc1ccncc1)c1ccc2c(c1)OCO2	.	.	.	.	2.6	.	.	.
C[n+]1cc(-c2ccccc2)n2c1CCCCC2	6.9	53.3*	8.7	-5.0	2.5	2.9	67.0*	-2.6
C[n+]1ccccc1N1CCN(c2ccccc2Cl)CC1	7.0	60.2*	27.7	28.2	4.3	-0.5	26.0	.
Cc1nn(-c2ccccc2)c(Cl)c1C=NNC(=O)CNC(=O)c1ccccc1Cl	.	.	.	.	5.4	.	.	.
COC(=O)C1=C(C)N(CC2CC2)C(=NCc2cc(OC)c(OC)c(OC)c2)N[C@H]1c1ccccc1	-20.2	46.6*	16.1	-2.5	-0.7	1.8	55.5*	-4.8
CCOC(=O)c1[nH]c2ccccc2c1NC(=O)COC	-15.6	-0.9	-3.0	-2.4	-5.2	33.2	.	.
Cc1ccc(CSc2ncn(-c3ccccc3)n2)cc1	-11.4	40.8*	9.6	-3.4	-0.7	-3.4	1.8	.
COc1cc(C=NNc2ccc(Cl)c(C(=O)O)c2)ccc1OCC(=O)N1C(C)CCCC1C (stereo unspecified)	.	.	.	.	4.7	.	.	.
O=C1CCCC(=O)N1c1ccc(F)cc1	8.2	-5.0	-10.0	8.8	3.6	3.6	.	.
CCOC(=O)C1=C(COC(=O)c2cccc(Br)c2)NC(=O)NC1C (stereo unspecified)	-15.9	4.4	0.5	-3.0	2.0	-0.3	.	.
CN1CCN(c2ccc(Cl)cc2NC(=O)CN2C(=O)NC(C)(c3ccccc3)C2=O)CC1 (stereo unspecified)	10.4	18.2	14.7	29.7	2.0	2.5	.	.
CC(=NNS(=O)(=O)c1ccc(C)cc1)c1ccc(Br)s1	.	.	.	.	3.3	.	.	.
O=C(NCC1CCCO1)C(=O)NN=Cc1ccccc1C(=O)O (stereo unspecified)	.	.	.	.	2.4	.	.	.
Cc1ccc(S(=O)(=O)/N=C2/NC(=O)/C(=C/c3ccc(Br)o3)S2)cc1	11.2	51.7*	-5.9	25.5	-7.9	-5.7	-4.6	0.9
CN1CCN(c2ccc(Cl)cc2NC(=O)c2nn(-c3ccccc3)c(=O)c3ccccc23)CC1	-8.4	.	.	-9.8	3.7	.	.	.
CCCC(=O)Nc1ccc2nc(SCC(=O)Nc3ccc(N4CCOCC4)c(Cl)c3)sc2c1	-2.8	63.5*	12.2	6.0	3.7	3.1	46.1*	-3.0
CC1(C)CN(c2cccc(-c3ccnc4ncnn34)c2)C1=O	-3.4	53.7*	-7.8	19.3	-1.6	2.3	-7.9	-2.3
O=C(C1COc2ccccc2O1)N1CCc2ccccc21 (stereo unspecified)	-25.9	42.8*	14.9	-4.3	-1.8	1.5	35.7*	1.0
CCCCC(CCCC)=NN=Cc1c(O)n(CC)c2cc(C3=NNC(=O)CC3)ccc12	.	.	.	.	-6.2	.	.	.
O=C(O)c1csc(-c2ccccc2)n1	-6.7	-6.5	-2.1	-23.6	-4.0	1.0	.	.
CC(C)(C)c1ccc(NC(=O)C2=CN3CCS(=O)(=O)N=C3C=C2)cc1	.	51.2*	9.4	-6.7	1.2	-2.6	70.7*	-4.1
O=C1CCCc2nc3c(cc21)C(O)Oc1ccccc1-3 (stereo unspecified)	14.7	-0.5	-6.0	40.9	-203.2	9.2	.	.
SMILES	PolyA inh	A3A deaminase	A3G deaminase	Arrestin-AP2 inh	UCH37 DUB inh	AHR activator	A3A conf	UDG A3A counter
Cc1ccc(Cl)cc1N1CCN(c2cccc[n+]2C)CC1	15.1	46.5*	24.4	-19.6	3.2	6.7	25.6	.
CN1CCC(N(C)S(=O)(=O)c2ccc(NC(=O)COc3ccc(Br)cc3Cl)cc2)CC1	16.2	41.6*	-5.8	0.5	5.7	4.1	48.3*	2.0
O=C(NCc1ccc2c(c1)OCO2)c1cc2ncc(Br)cn2n1	.	92.7*	10.4	-7.4	0.0	6.7	82.7*	-1.1
Cc1ccc2c(c1)S/C(=C/c1ccc[n+](C)c1)N2CCO	2.0	70.0*	23.3	-1.3	11.1	0.1	84.3*	5.6
O=C(O)CCc1c(C(=O)O)[nH]c2ccccc12	8.2	-0.5	2.1	2.9	0.7	2.5	.	.
CC1C(=O)NN=C1C(=O)NN=Cc1ccc(O)cc1O (stereo unspecified)	.	.	.	.	0.2	.	.	.
Cc1cc(Br)ccc1NC(=O)CN(C)C(=O)Cn1c(=O)cnc2ccccc21	16.7	66.3*	15.4	6.0	1.8	2.2	52.2*	-2.0
CCc1cccc(NC(=O)Cn2c3[n+](c4ccc(C(F)(F)F)cc42)CCCCC3)c1	1.6	61.6*	17.2	6.5	5.9	-5.1	78.5*	-3.6
CCC(=O)c1ccc(OCC(=O)Nc2cc(S(=O)(=O)N3CCCCC3)ccc2N2CCN(CC)CC2)cc1	6.6	55.5*	13.1	13.5	-2.7	1.7	66.4*	-2.2
Cc1ccc(NN=C2CCCNC2=O)cc1	.	.	.	.	7.4	.	.	.
CSC(=NC#N)N1CCN(c2ccccc2)CC1	7.0	0.3	1.5	9.1	2.3	-4.2	.	.
COC(=O)CCC(=O)OC1(C)C(=O)C=C2C=C(C3CC3)N(C3CCCCC3)C=C2C1=O (stereo unspecified)	-13.2	47.5*	-9.2	19.4	4.0	-0.9	-5.2	-1.5
Cc1cc(C)nc(SCC(=O)N/N=C/c2cccn2-c2cccc(C(F)(F)F)c2)n1	-5.7	42.0*	9.8	15.0	.	0.1	17.2	.
COc1cc(C=NNc2nc(C)cc(C)n2)ccc1OC(=O)c1ccco1	.	.	.	.	7.8	.	.	.
Cc1cc(C(=O)N/N=C/c2cc(Br)c(Br)o2)n[nH]1	-1.4	58.0*	15.6	9.3	.	-4.2	36.6*	-0.2
Cc1ccccc1/C=C/c1cc[n+](C)cc1	2.0	58.6*	19.1	-21.1	-2.1	14.7	72.7*	-2.6
